Measurements reported in ChEMBL document CHEMBL3286362, “Farnesyltransferase inhibitors: CAAX mimetics based on different biaryl scaffolds” (Bioorg Med Chem Lett, 2014).
Activity calls are given as the source filed them. No cut-off for these calls is given here.

Organism: Rattus norvegicus
Assay: Inhibition of FTase-mediated RAS prenylation in RASMC at 2 uM after 72 hrs by Western blotting analysis
Outline: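 Rat aortic smooth muscle cells were incubated for 72 h with or without test ester (25–400 µM) or with the HMG-CoA reductase inhibitor simvastatin (2 µM) as positive control. Total cell lysates were then prepared and Ras prenylation was assessed by western blot using an anti-Ras antibody (clone RAS10).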
In the case of `CCC(C)(C)C(=O)O[C@H]1C[C@@H](C)C=C2C=C[C@H](C)[C@H](CC[C@@H]3C[C@@H](O)CC(=O)O3)[C@H]21`, the inhibition is reported as “Active”.

Target: T1, Protein farnesyltransferase (Homo sapiens, UniProt P49354+P49356)
Assay: Inhibition of recombinant FTase (unknown origin) at 20 uM by spectrofluorimetric analysis relative to control
Type: protein-complex assay
Outline: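 Fluorescence-based FTase activity assay; free acids screened at a single 20 µM concentration and percent inhibition determined.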
Compound `CSCC[C@H](NC(=O)c1ccc(NC(=O)Cc2csc(N)n2)cc1-c1ccsc1)C(=O)O` has an inhibition of 20.9%. With `CSCC[C@H](NC(=O)c1ccc(OCC2COc3ccccc3O2)cc1-c1ccsc1)C(=O)O` (stereo not given in full) the inhibition was 96.6%. In the case of `CSCC[C@H](NC(=O)c1ccc(OCC2COc3ccccc3O2)cc1-c1cncc2ccccc12)C(=O)O` (stereo not given in full), the inhibition is reported as 14.5%. `CSCC[C@H](NC(=O)c1ccc(OCC2COc3ccccc3O2)cc1-c1ccoc1)C(=O)O` (stereo not given in full) showed an inhibition of 48.7%. With `CSCC[C@H](NC(=O)c1ccc(OCC2COc3ccccc3O2)cc1-c1cccc2ccccc12)C(=O)O` (stereo not given in full) the inhibition was 41.7%. Work on `CSCC[C@H](NC(=O)c1ccc(OCC2COc3ccccc3O2)cc1-c1cccs1)C(=O)O` (stereo not given in full) yielded an inhibition of 90%. In the case of `CSCC[C@H](NC(=O)c1ccc(NC(=O)Cc2csc(N)n2)cc1-c1ccoc1)C(=O)O`, the inhibition is reported as 98.7%. `CSCC[C@H](NC(=O)c1ccc(NC(=O)Cc2csc(N)n2)cc1-c1ccco1)C(=O)O` gave an inhibition of 15.4%. `CSCC[C@H](NC(=O)c1ccc(NC(=O)Cc2csc(N)n2)cc1-c1cccs1)C(=O)O` gave an inhibition of 53.8%. Compound `CSCC[C@H](NC(=O)c1ccc(NC(=O)Cc2csc(N)n2)cc1-c1cncc2ccccc12)C(=O)O` has an inhibition of 0%. With `CSCC[C@H](NC(=O)c1ccc(OCC2COc3ccccc3O2)cc1-c1ccco1)C(=O)O` (stereo not given in full) the inhibition was 51.5%. With `CSCC[C@H](NC(=O)c1ccc(NC(=O)Cc2csc(N)n2)cc1-c1cccc2ccccc12)C(=O)O` the inhibition was 90.4%.

Target: T1, Protein farnesyltransferase
Assay: Inhibition of recombinant FTase (unknown origin) by spectrofluorimetric analysis
Type: protein-complex assay
For `CSCC[C@H](NC(=O)c1ccc(OCC2COc3ccccc3O2)cc1-c1ccsc1)C(=O)O` (stereo not given in full), the IC50 was 5 µM. With `CSCC[C@H](NC(=O)c1ccc(NC(=O)Cc2csc(N)n2)cc1-c1ccoc1)C(=O)O` the IC50 was 2.8 µM.

Tested on: not listed separately
Assay: (§1) Inhibition of FTase-mediated RAS prenylation in RASMC after 72 hrs by Western blotting analysis
Design: species or system Rattus norvegicus
Outline: (§2)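 Rat aortic SMCs incubated 72 h with 25 to 400 µM of test ester or without it, alongside simvastatin 2 µM as positive control. Total cell lysates were prepared and Ras prenylation was assessed by Western blot with anti-Ras antibody (clone RAS10).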
Work on `CSCC[C@H](NC(=O)c1ccc(NC(=O)Cc2csc(N)n2)cc1-c1ccoc1)C(=O)OC(C)C` yielded an IC50 of 100 µM.

Organism: Rattus norvegicus
Assay: as §1
Outline: as §2
For `CSCC[C@H](NC(=O)c1ccc(NC(=O)Cc2csc(N)n2)cc1-c1ccoc1)C(=O)OC(C)C`, the inhibition was “Dose-dependent effect”.

Tested on: not listed separately
Assay: (§3) Growth inhibition of RASMC after 72 hrs by Coulter counting analysis
Type: functional, Rattus norvegicus
Outline: (§4)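 Proliferation of cultured rat aortic smooth muscle cells, with test agents given as isopropyl esters to aid membrane permeability; IC50 values derived.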
Work on `CSCC[C@H](NC(=O)c1ccc(NC(=O)Cc2csc(N)n2)cc1-c1cccc2ccccc12)C(=O)OC(C)C` yielded an IC50 of 81 µM. With `CSCC[C@H](NC(=O)c1ccc(NC(=O)Cc2csc(N)n2)cc1-c1ccco1)C(=O)OC(C)C` the IC50 was 110 µM. Work on `CSCC[C@H](NC(=O)c1ccc(OCC2COc3ccccc3O2)cc1-c1ccco1)C(=O)OC(C)C` (stereo not given in full) yielded an IC50 of 99 µM. For `CSCC[C@H](NC(=O)c1ccc(NC(=O)Cc2csc(N)n2)cc1-c1cncc2ccccc12)C(=O)OC(C)C`, the IC50 was 252 µM. Work on `CSCC[C@H](NC(=O)c1ccc(NC(=O)Cc2csc(N)n2)cc1-c1cccs1)C(=O)OC(C)C` yielded an IC50 of 200 µM. Work on `CSCC[C@H](NC(=O)c1ccc(OCC2COc3ccccc3O2)cc1-c1cccc2ccccc12)C(=O)OC(C)C` (stereo not given in full) yielded an IC50 of 155 µM. Work on `CSCC[C@H](NC(=O)c1ccc(NC(=O)Cc2csc(N)n2)cc1-c1ccoc1)C(=O)OC(C)C` yielded an IC50 of 259 µM. `CSCC[C@H](NC(=O)c1ccc(OCC2COc3ccccc3O2)cc1-c1cccs1)C(=O)OC(C)C` (stereo not given in full) gave an IC50 of 81 µM. In the case of `CSCC[C@H](NC(=O)c1ccc(OCC2COc3ccccc3O2)cc1-c1ccoc1)C(=O)OC(C)C` (stereo not given in full), the IC50 is reported as 61 µM. With `CSCC[C@H](NC(=O)c1ccc(NC(=O)Cc2csc(N)n2)cc1-c1ccsc1)C(=O)OC(C)C` the IC50 was 123 µM.

Organism: Rattus norvegicus
Assay: as §3
Type: functional
Outline: as §4
For `CSCC[C@H](NC(=O)c1ccc(OCC2COc3ccccc3O2)cc1-c1cncc2ccccc12)C(=O)OC(C)C` (stereo not given in full), the “growth inhibition (GI)” value was “inactive”. In the case of `CSCC[C@H](NC(=O)c1ccc(OCC2COc3ccccc3O2)cc1-c1ccsc1)C(=O)OC(C)C` (stereo not given in full), the “growth inhibition (GI)” value is reported as “inactive”. In the case of `CSCC[C@H](NC(=O)c1ccc(NC(=O)Cc2csc(N)n2)cc1-c1ccoc1)C(=O)OC(C)C`, the “growth inhibition (GI)” value is reported as “Dose-dependent effect”.
